Consider 31 compounds from ChEMBL document CHEMBL1122808, “Substituent effects on reactivity and spectral parameters of cephalosporins” (J Med Chem, 1984).

“And” between values parts separate entries of the source, which are not always exact repeats. Equal values may be shown once.

One data set can be described thus: Hydrolysis rate constant at pH 10. Particulars: buffer. It is filed as ADME.
As for `CC1=C(C(=O)O)N2C(=O)C(NC(=O)C(N)C3=CCC=CC3)C2SC1` (configuration not stated), the k came out at 0.067 h⁻¹.
As for `CC1=C(C(=O)O)N2C(=O)C(NC(=O)Cc3ccccc3)C2SC1` (configuration not stated), the k stood at 0.033 h⁻¹.
On the same count and under the same terms, next, `CC(=O)OCC1=C(C(=O)O)N2C(=O)C(NC(=O)COc3ccccc3)C2SC1` (configuration not stated): 0.378 h⁻¹; `CC1=C(C(=O)O)N2C(=O)[C@@H](NC(=O)[C@H](N)c3ccccc3)[C@H]2SC1` [CEPHALEXIN ANHYDROUS]: 0.145 h⁻¹; `O=C(COc1ccccc1)NC1C(=O)N2C(C(=O)O)=C(CO)CSC12` (configuration not stated): 0.084 h⁻¹.
On the same count and under the same terms, the result for `O=C(Cc1cccs1)NC1C(=O)N2C(C(=O)[O-])=C(C[n+]3ccccc3)CSC12` (configuration not stated) reads 0.675 h⁻¹ and 1.08 h⁻¹; that for `O=C(COc1ccccc1)NC1C(=O)N2C(C(=O)[O-])=C(C[n+]3ccccc3)CSC12` (configuration not stated), 0.857 h⁻¹; that for `Cc1nnc(SCC2=C(C(=O)O)N3C(=O)[C@@H](NC(=O)Cn4cnnn4)[C@H]3SC2)s1` [CEFAZOLIN], 0.217 h⁻¹.
Still for that read-out and setting: the result for `CC(=O)OCC1=C(C(=O)O)N2C(=O)C(NC(=O)Cc3cccs3)C2SC1` (configuration not stated) reads 0.349 h⁻¹ and 0.3 h⁻¹.
On to `CC(=O)OCC1=C(C(=O)O)N2C(=O)C(NC(=O)Cc3ccccc3)C2SC1` (configuration not stated), for which the k is 0.36 h⁻¹.
In turn, `CSCC1=C(C(=O)O)N2C(=O)C(NC(=O)Cc3cccs3)C2SC1` (configuration not stated) displayed a k of 0.079 h⁻¹.
On the same count and under the same terms, next, `CC1=C(C(=O)O)N2C(=O)C(NC(=O)Cc3cccs3)C2SC1` (configuration not stated): 0.038 h⁻¹; `CC1=C(C(=O)O)N2C(=O)C(NC(=O)COc3ccccc3)C2SC1` (configuration not stated): 0.049 h⁻¹.
On the same count and under the same terms, the result for `CC1=C(C(=O)O)N2C(=O)C(N)C2SC1` (configuration not stated) reads 0.0097 h⁻¹.

Another data set can be described thus: Hydrolysis rate constant at pH 9.6. Particulars: buffer. In kind it is ADME. An outline of the steps:
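Alkaline hydrolysis was followed by UV spectrophotometry on aqueous cephalosporin solutions at 6 × 10^-4 M and 35.0 ± 0.1 °C, with pH held at 9.60 ± 0.02 by borate buffer.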
As for `Cc1nc(CC(=O)NC2C(=O)N3C(C(=O)O)=C(CSc4nnc(C)s4)CSC23)no1` (configuration not stated), the k was 0.104 h⁻¹.
The compound `O=C(Cc1cccs1)NC1C(=O)N2C(C(=O)O)=C(CSC3=CCC=CC3)CSC12` (configuration not stated) showed a k of 0.019 h⁻¹.
Same read-out and setting: the result for `CC1=C(C(=O)O)N2C(=O)C(NC(=O)C(N)C3=CCC=CC3)C2SC1` (configuration not stated) reads 0.056 h⁻¹.
Compound `CC1=C(C(=O)O)N2C(=O)C(NC(=O)Cc3ccccc3)C2SC1` (configuration not stated) showed a k of 0.017 h⁻¹.
The same measure, in the same setting: the result for `O=C(Cc1cccs1)NC1C(=O)N2C(C(=O)O)=C(CSc3nc4ccccc4s3)CSC12` (configuration not stated) reads 0.095 h⁻¹.
On the same count and under the same terms, next, `CC1=C(C(=O)O)N2C(=O)[C@@H](NC(=O)[C@H](N)c3ccccc3)[C@H]2SC1` [CEPHALEXIN ANHYDROUS]: 0.058 h⁻¹; `O=C(Cc1cccs1)NC1C(=O)N2C(C(=O)O)=C(CSc3c[nH]nn3)CSC12` (configuration not stated): 0.028 h⁻¹; `Cn1nnnc1SCC1=C(C(=O)O)N2C(=O)C(NC(=O)Cc3cccs3)C2SC1` (configuration not stated): 0.126 h⁻¹.
The same measure, in the same setting: the result for `O=C(Cc1cccs1)NC1C(=O)N2C(C(=O)[O-])=C(C[n+]3ccccc3)CSC12` (configuration not stated) reads 0.53 h⁻¹; that for `Cn1nnnc1SCC1=C(C(=O)O)N2C(=O)C(NC(=O)C(C(=O)[O-])c3cccs3)C2SC1.[Na+]` (configuration not stated), 0.122 h⁻¹; that for `Cc1nc(CC(=O)NC2C(=O)N3C(C(=O)O)=C(CSc4c[nH]nn4)CSC23)no1` (configuration not stated), 0.026 h⁻¹.
Consider `CC1=C(C(=O)O)N2C(=O)C(NC(=O)Cc3noc(C)n3)C2SC1` (configuration not stated), for which the k stood at 0.021 h⁻¹.
With `CC(=O)OCC1=C(C(=O)O)N2C(=O)C(NC(=O)NCc3cccs3)C2SC1` (configuration not stated), the k is > 3 h⁻¹.
Same read-out and setting: next, `Cc1nnc(SCC2=C(C(=O)O)N3C(=O)[C@@H](NC(=O)Cn4cnnn4)[C@H]3SC2)s1` [CEFAZOLIN]: 0.107 h⁻¹; `CC(=O)OCC1=C(C(=O)O)N2C(=O)C(NC(=O)Cc3cccs3)C2SC1` (configuration not stated): 0.147 h⁻¹; `CCN(CC)C(=S)SCC1=C(C(=O)O)N2C(=O)C(NC(=O)Cc3cccs3)C2SC1` (configuration not stated): 0.067 h⁻¹.
On to `Cc1nc(CC(=O)NC2C(=O)N3C(C(=O)O)=C(CSc4nnc(C)o4)CSC23)no1` (configuration not stated), for which the k turned out to be 0.105 h⁻¹.
The same measure, in the same setting: next, `Cc1nnc(SCC2=C(C(=O)O)N3C(=O)C(NC(=O)Cc4cccs4)C3SC2)s1` (configuration not stated): 0.12 h⁻¹; `CC(=O)OCC1=C(C(=O)O)N2C(=O)C(NC(=O)CSc3ccncc3)C2SC1` (configuration not stated): 0.157 h⁻¹.
Same read-out and setting: the result for `CC(C(=O)NC1C(=O)N2C(C(=O)O)=C(CSc3nnnn3C)CSC12)c1cccs1` (configuration not stated) reads 0.112 h⁻¹; that for `Cn1nnnc1SCC1=C(C(=O)O)N2C(=O)C(NC(=O)C(Br)c3cccs3)C2SC1` (configuration not stated), 0.21 h⁻¹; that for `CC(=O)OCC1=C(C(=O)O)N2C(=O)[C@@H](N)[C@H]2SC1`, 0.037 h⁻¹.
Same read-out and setting: the result for `NC(=O)c1ccc[n+](CC2=C(C(=O)[O-])N3C(=O)C(NC(=O)Cc4cccs4)C3SC2)c1` (configuration not stated) reads 0.57 h⁻¹.
